From ChEMBL document CHEMBL3124940, “Design, synthesis and biological evaluation of D-ring opened galantamine analogs as multifunctional anti-Alzheimer agents” (Eur J Med Chem, 2014)
Activity calls are given as the source filed them. The calls are words filed in the database; no cut-off is given here.

Columns and labels:
Rattus norvegicus [1] = experiment: Toxicity in Wistar rat assessed as liver weight at 6 umol/100 g body weight, ip relative to control; format: organism-based; details: in vivo
Rattus norvegicus [2] = experiment: Toxicity in Wistar rat assessed as body weight at 6 umol/100 g body weight, ip relative to control; format: organism-based; details: in vivo
Rattus norvegicus [3] = experiment: Toxicity in Wistar rat assessed as lipidperoxidation product level in brain at 1 umol/100 g body weight, ip by fluorometric analysis relative to control; format: organism-based; details: in vivo
Outline: (§1)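 Rats dosed i.p.; tissues taken after 24 h. For GSH/GSSG, tissue homogenized in 11 volumes of 0.2 M sodium phosphate (5 mM EDTA, pH 8.0) plus 4 volumes of 25% metaphosphoric acid and centrifuged 12 000 × g, 4 °C, 30 min; supernatant read photometrically (GSH) or fluorometrically (GSSG). Lipid peroxidation products measured as TBARS in 19-volume ice-cold saline homogenates, fluorometrically.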

Rattus norvegicus [4] = experiment: Toxicity in Wistar rat assessed as brain weight at 6 umol/100 g body weight, ip relative to control; format: organism-based; details: in vivo
Rattus norvegicus [5] = experiment: Toxicity in Wistar rat assessed as lipidperoxidation product level in liver at 1 umol/100 g body weight, ip relative to control; format: organism-based; details: in vivo
[6] = biological target: Amyloid-beta precursor protein (Homo sapiens) (UniProt P05067); experiment: Inhibition of amyloid beta (1 to 42) aggregation (unknown origin) after 1 hr by thioflavin T fluorescence assay
Outline: (§2)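 Aβ42 stock (200 µM in DMSO) centrifuged 12,000 rpm for 10 min; supernatant used. Compound (2 µL of 0.2–4.0 mM DMSO stock) and 2 µL Aβ42 stock added to 76 µL PBS pH 7.4, incubated 1 h at room temperature. 80 µL of 5 µM ThT in 50 mM glycine-NaOH pH 8.5 then added; fluorescence read at excitation 430 nm, emission 488 nm.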

Rattus norvegicus [7] = experiment: Toxicity in Wistar rat assessed as lipidperoxidation product level in liver at 6 umol/100 g body weight, ip relative to control; format: organism-based; details: in vivo
Rattus norvegicus [8] = experiment: Toxicity in Wistar rat assessed as body weight at 1 umol/100 g body weight, ip relative to control; format: organism-based; details: in vivo
Rattus norvegicus [9] = experiment: Toxicity in Wistar rat assessed as GSH level in brain at 6 umol/100 g body weight, ip by fluorometric analysis relative to control; format: organism-based; details: in vivo
Rattus norvegicus [10] = experiment: Toxicity in Wistar rat assessed as GSH level in kidney at 6 umol/100 g body weight, ip by fluorometric analysis relative to control; format: organism-based; details: in vivo
Rattus norvegicus [11] = experiment: Toxicity in Wistar rat assessed as lipidperoxidation product level in kidney at 1 umol/100 g body weight, ip by fluorometric analysis relative to control; format: organism-based; details: in vivo; outline: as §1
Rattus norvegicus [12] = experiment: Toxicity in Wistar rat assessed as GSH level in brain at 1 umol/100 g body weight, ip by fluorometric analysis relative to control; format: organism-based; details: in vivo
[13] = biological target: Amyloid-beta precursor protein (Homo sapiens) (UniProt P05067); experiment: Inhibition of amyloid beta (1 to 42) aggregation (unknown origin) at 50 uM after 6 days by atomic force microscopic analysis
Outline: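 Compound (2.5 µL of 1.0 mM) and 2.5 µL of 200 µM Aβ42 added to 45 µL PBS (20% TFE, pH 7.4); the control lacks compound. Incubated 37 °C for 6 days, then 3 µL deposited on freshly cleaved mica for 5 min, blown dry and imaged by atomic force microscopy.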

Rattus norvegicus [14] = experiment: Toxicity in Wistar rat assessed as protein content in liver at 6 umol/100 g body weight, ip by Biuret method relative to control; format: organism-based; details: in vivo
Outline: (§3)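 Rats dosed i.p.; after 24 h, liver homogenized 1:3 w/v in 0.1 M sodium phosphate pH 7.4 and centrifuged at 9000 × g, 4 °C, 20 min. Supernatant protein determined by the Biuret method. Ethoxyresorufin-O-deethylation measured fluorometrically as resorufin formed.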

[15] = biological target: Amyloid-beta precursor protein (Homo sapiens) (UniProt P05067); experiment: Inhibition of amyloid beta (1 to 42) aggregation (unknown origin) at 100 uM after 1 hr by thioflavin T fluorescence assay relative to control; outline: as §2
Rattus norvegicus [16] = experiment: Toxicity in Wistar rat assessed as ethylmorphine-N-demethylation activity in liver measured as formaldehyde level at 6 umol/100 g body weight, ip by photometric analysis relative to control; format: organism-based; details: in vivo
Rattus norvegicus [17] = experiment: Toxicity in Wistar rat assessed as change in movement at 1 umol/100 g body weight, ip; format: organism-based; details: in vivo
Rattus norvegicus [18] = experiment: Toxicity in Wistar rat assessed as GSH level in kidney at 1 umol/100 g body weight, ip by fluorometric analysis relative to control; format: organism-based; details: in vivo
Rattus norvegicus [19] = experiment: Toxicity in Wistar rat assessed as ethoxyresorufin-O-deethylation activity in liver measured as resorufin level at 6 umol/100 g body weight, ip by fluorometric analysis relative to control; format: organism-based; details: in vivo; outline: as §3
Rattus norvegicus [20] = experiment: Toxicity in Wistar rat assessed as GSH level in liver at 6 umol/100 g body weight, ip by fluorometric analysis relative to control; format: organism-based; details: in vivo
Rattus norvegicus [21] = experiment: Toxicity in Wistar rat assessed as GSSG level in liver at 6 umol/100 g body weight, ip by fluorometric analysis relative to control; format: organism-based; details: in vivo; outline: as §1
Rattus norvegicus [22] = experiment: Toxicity in Wistar rat assessed as total glutathione level in brain at 1 umol/100 g body weight, ip by fluorometric analysis relative to control; format: organism-based; details: in vivo; outline: as §1
Rattus norvegicus [23] = experiment: Toxicity in Wistar rat assessed as ethoxycoumarin-O-deethylation activity in liver measured as 7-hydroxycoumarin level at 6 umol/100 g body weight, ip by fluorometric analysis relative to control; format: organism-based; details: in vivo
Rattus norvegicus [24] = experiment: Toxicity in Wistar rat assessed as ethylmorphine-N-demethylation activity in liver measured as formaldehyde level at 1 umol/100 g body weight, ip by photometric analysis relative to control; format: organism-based; details: in vivo
Rattus norvegicus [25] = experiment: Toxicity in Wistar rat scopolamine-induced cognition impairment model assessed as change in movement at 1 umol/100 g body weight, ip; format: organism-based; details: in vivo
Outline: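 60-day-old female Wistar rats were trained in an eight-arm radial maze to no errors in under 60 s on 3 consecutive days; each rat served as its own control. Compound in saline was given i.p., then scopolamine (0.05 mg/100 g, saline, i.p.) 5 min later. Errors plus baits not found after 10 min and total searching time were recorded before and 20, 60 and 120 min after scopolamine; n = 14, mean ± SEM.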

[26] = biological target: Amyloid-beta precursor protein (Homo sapiens) (UniProt P05067); experiment: Inhibition of amyloid beta (1 to 42) aggregation (unknown origin) at 5 uM after 1 hr by thioflavin T fluorescence assay; outline: as §2
Rattus norvegicus [27] = experiment: Toxicity in Wistar rat assessed as GSSG level in kidney at 1 umol/100 g body weight, ip by fluorometric analysis relative to control; format: organism-based; details: in vivo; outline: as §1
Rattus norvegicus [28] = experiment: Toxicity in Wistar rat assessed as lipidperoxidation product level in brain at 6 umol/100 g body weight, ip by fluorometric analysis relative to control; format: organism-based; details: in vivo; outline: as §1

Sequence of Amyloid-beta precursor protein (Homo sapiens) (P05067 whole entry): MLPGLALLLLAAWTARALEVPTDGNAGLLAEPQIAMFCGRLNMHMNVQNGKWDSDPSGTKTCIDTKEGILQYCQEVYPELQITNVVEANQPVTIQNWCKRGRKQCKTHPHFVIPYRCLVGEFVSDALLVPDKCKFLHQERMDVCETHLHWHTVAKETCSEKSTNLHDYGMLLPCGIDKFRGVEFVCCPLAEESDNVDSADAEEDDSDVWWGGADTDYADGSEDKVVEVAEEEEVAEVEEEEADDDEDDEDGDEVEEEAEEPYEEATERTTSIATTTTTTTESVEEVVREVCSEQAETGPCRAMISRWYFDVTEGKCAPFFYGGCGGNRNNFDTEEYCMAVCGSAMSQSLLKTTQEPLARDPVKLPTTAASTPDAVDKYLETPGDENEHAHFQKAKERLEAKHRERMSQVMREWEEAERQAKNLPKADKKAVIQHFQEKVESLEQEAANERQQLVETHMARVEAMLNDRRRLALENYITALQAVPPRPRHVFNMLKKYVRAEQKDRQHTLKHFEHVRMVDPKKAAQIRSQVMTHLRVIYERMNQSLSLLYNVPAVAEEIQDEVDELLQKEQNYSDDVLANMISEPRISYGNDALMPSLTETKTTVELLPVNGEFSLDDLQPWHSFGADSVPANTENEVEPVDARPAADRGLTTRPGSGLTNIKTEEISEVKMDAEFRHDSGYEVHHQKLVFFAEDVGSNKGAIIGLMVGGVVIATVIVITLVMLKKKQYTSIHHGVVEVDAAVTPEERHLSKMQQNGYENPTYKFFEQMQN

## COc1ccc2c(c1)oc1cccc(CN(C(=O)CCO[N+](=O)[O-])C(C)C)c12
Rattus norvegicus [1]
  Activity: 8 g
Rattus norvegicus [2]
  Activity: 259 g
Rattus norvegicus [3]
  Activity: 160 nmol/g
Rattus norvegicus [4]
  Activity: 1.87 g
Rattus norvegicus [5]
  Activity: 57.7 nmol/g
[6]
  inhibition: Dose-dependent effect
Rattus norvegicus [7]
  Activity: 63.9 nmol/g
Rattus norvegicus [8]
  Activity: 264 g
Rattus norvegicus [9]
  Activity: 672 µg/g
Rattus norvegicus [10]
  Activity: 1483 µg/g
Rattus norvegicus [11]
  Activity: 93.2 nmol/g
Rattus norvegicus [12]
  Activity: 645 µg/g
[13]
  inhibition: Active
Rattus norvegicus [14]
  Activity: 64.7 mg/mL
[15]
  inhibition: 25%
Rattus norvegicus [16]
  Activity: 0.52 nmol/mg/min
Rattus norvegicus [17]
  Activity: Non-toxic
Rattus norvegicus [18]
  Activity: 1462 µg/g
Rattus norvegicus [19]
  Activity: 121 pmol/mg/min
Rattus norvegicus [20]
  Activity: 2482 µg/g
Rattus norvegicus [21]
  Activity: 418 µg/g
Rattus norvegicus [22]
  Activity: 814 µg/g
Rattus norvegicus [23]
  Activity: 178 pmol/mg/min
Rattus norvegicus [24]
  Activity: 0.48 nmol/mg/min
Rattus norvegicus [25]
  Activity: Non-toxic
[26]
  inhibition: inactive
Rattus norvegicus [27]
  Activity: 161 µg/g
Rattus norvegicus [28]
  Activity: 156 nmol/g
